Data set [1] can be described thus: Drug metabolism in F344 rat feces assessed as 1,4-dideoxy-1,4-imino-D-arabinitol formation by LC-MS/MS method. Format: ADME, tissue-based.
Data set [2] is described as follows: Ratio of drug level in blood to plasma in human after 5 mins. Format: ADME.
Data set [3] in a line: Drug excretion in F344 rat feces at 1 mg/kg, po administered as single dose after 24 hrs by scintillation counting method. Format: ADME, organism-based. Further details: dose 1 mg/kg, route oral. The settings on record: in vivo. The method in brief: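 [14C]-labelled drug (1 mg/kg, 42.2 µCi/kg) was given orally to fasted F344 rats (164–168 g, n = 3). Urine and feces were collected to 24 h; feces were homogenized in 9 volumes of water, combusted and counted. Parent fraction came from the excreted radioactivity times the radio-HPLC (HILIC) peak-area ratio; mean ± S.D.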

Data set [4] in a line: Drug excretion in bile duct cannulated F344 rat bile at 1 mg/kg, po administered as single dose after 0 to 48 hrs by scintillation counting method. Format: ADME, organism-based. Further details: dose 1 mg/kg, route oral. The note with it: in vivo. In outline: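 Common bile duct was cannulated under diethyl ether in fasted F344 rats. After recovery, [14C]-labelled drug (1 mg/kg, 41.9 µCi/kg) was given iv via tail vein or by oral gavage (n = 4). Rats were held in Bollman cages and bile was collected at 4°C over 0–48 h intervals. Bile was counted by liquid scintillation; % of dose.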

Data set [5] can be described thus: Drug excretion in F344 rat feces at 1 mg/kg, po administered as single dose after 0 to 48 hrs by scintillation counting method. Format: ADME, organism-based. Set-up: dose 1 mg/kg, route oral. The settings on record: in vivo. In outline: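 Fasted F344 rats (152–156 g iv via tail vein; 154–159 g oral; n = 4) received [14C]-labelled drug at 1 mg/kg (41.9 µCi/kg). Animals were kept in metabolic cages; urine and feces were collected to 168 h, and expired CO2 was trapped in 2-aminoethanol/2-methoxyethanol (1:1) to 48 h. Samples were counted by liquid scintillation (feces homogenized). Results are % of dose, mean ± S.D.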

The subject of a further data set is Cynomolgus monkey. The data set is described as follows: Drug excretion in cynomolgus monkey assessed as drug level found during cage washing at 3 mg/kg, iv administered as single dose after 0 to 336 hrs by scintillation counting method. Format: ADME, organism-based, Macaca fascicularis. Set-up: dose 3 mg/kg, route intravenous. The settings on record: in vivo. The method in brief: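 Fasted cynomolgus monkeys (n = 4) received [14C]-labelled drug at 3 mg/kg, iv via saphenous vein (191 µCi/kg) or orally by stomach catheter (156.5 µCi/kg). Urine, feces and water cage-wash were collected to 336 h. Samples were counted by liquid scintillation; feces were homogenized in 4-fold water. Results are % of dose, mean ± S.D.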

The nature of data set [6]: Drug metabolism in rat intestinal […] S9 fractions at 0.42 uCi/ml assessed as metabolite formation in presence of NADPH after 1 hr at 37 degC by LC-MS/MS method. Format: ADME, subcellular. The settings on record: s9, 1 h.
The next data set relates to Plasma. The data set is described as follows: Drug metabolism in po dosed monkey plasma by LC-MS/MS method. The note with it: cynomolgus monkey, in vivo.
The nature of data set [7]: Drug metabolism in human liver S9 fractions at 0.42 uCi/ml assessed as metabolite formation in presence of NADPH after 1 hr at 37 degC by LC-MS/MS method. Format: ADME, subcellular, Liver S9 fraction. The settings on record: s9, 1 h.
A short description of data set [8]: Oral bioavailability in cynomolgus monkey at 1 mg/kg administered as single dose by LC-MS/MS method. Format: ADME, organism-based, Macaca fascicularis. The note with it: in vivo. The method in brief: (§1)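 Male F344 rats (146–185 g) and male cynomolgus monkeys (3.48–4.29 kg), n = 4 each, fasted overnight, received single iv or oral doses of 0.3, 1.0, 3.0 or 10.0 mg/kg. Monkeys had 2-week washouts between doses. Plasma was sampled to 48 h and assayed by LC-MS/MS with deuterated internal standard. Noncompartmental analysis: tmax observed; t1/2 by regression on ≥3 terminal log points; Vss = dose·AUMC/(AUC0–inf)²; Foral = oral/iv AUC0–inf at the same dose.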

Data set [9] can be described thus: Cmax in cynomolgus monkey at 0.3 mg/kg, po administered as single dose by LC-MS/MS method. The settings on record: in vivo. Format: ADME, organism-based, Macaca fascicularis. Set-up: dose 0.3 mg/kg, route oral. The method in brief: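 Fasted male F344 rats (146–185 g) and cynomolgus monkeys (3.48–4.29 kg), n = 4 each, received a single oral dose; monkeys had 2-week washouts. Plasma sampled up to 48 h, stored at […], assayed by LC-MS/MS with a deuterated internal standard. Cmax taken from observed data by noncompartmental analysis; mean ± S.D. (n = 3 or 4).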

Another data set concerns Rattus norvegicus. The data set is described as follows: Reduction in plasma glucose in starch loaded po dosed ZDF rat. Format: functional. In outline:
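Male ZDF rats were acclimatized to 10 weeks of age and fasted overnight (n = 8 per group). They were given oral compound (0–0.1 mg/kg) in starch suspension (2 g/kg); a nonstarch control received water at 10 ml/kg. Plasma glucose was measured at −15 min (taken as baseline) and at 0.5, 1, 2 and 4 h with an automatic analyzer. ΔAUC of glucose change was calculated by the trapezoidal rule. ED50 came from a sigmoid Emax model bounded by the starch and nonstarch controls, and groups were compared by Dunnett test.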

Data set [10] is described as follows: AUClast in cynomolgus monkey at 3 mg/kg, iv administered as single dose by LC-MS/MS method. The settings on record: plasma. Further details: time 0 - last, dose 3 mg/kg, route intravenous. Format: ADME, organism-based, Macaca fascicularis. The method in brief: (§2)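 Fasted male F344 rats (146–185 g) or male cynomolgus monkeys (3.48–4.29 kg), n = 4 per dose, given single iv or oral dose of 0.3, 1.0, 3.0 or 10.0 mg/kg; monkeys dosed with 2-week washouts. Blood sampled to 48 h; plasma stored frozen. LC-MS/MS with deuterated internal standard. Noncompartmental analysis: AUClast by trapezoidal rule; AUC0–inf = AUClast + Ctz/terminal rate constant; mean ± S.D.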

Data set [11] in a line: AUClast in cynomolgus monkey at 0.3 mg/kg, po administered as single dose by LC-MS/MS method. The settings on record: plasma. Format: ADME, organism-based, Macaca fascicularis. Further details: dose 0.3 mg/kg, route oral, time 0 - last. In outline:
as §2

Data set [12] in a line: Half life in F344 rat at 3 mg/kg, iv administered as single dose by LC-MS/MS method. Further details: dose 3 mg/kg, route intravenous. Format: ADME, organism-based. The settings on record: in vivo. In outline:
as §1

The nature of data set [13]: Volume of distribution at steady state in F344 rat at 3 mg/kg, iv administered as single dose by LC-MS/MS method. Set-up: dose 3 mg/kg, route intravenous. The settings on record: in vivo, read-out: Vdss. Format: ADME, organism-based. In outline:
as §1

A short description of data set [14]: AUC (0 to infinity) in cynomolgus monkey at 10 mg/kg, iv administered as single dose by LC-MS/MS method. The settings on record: plasma. Format: ADME, organism-based, Macaca fascicularis. Set-up: dose 10 mg/kg, route intravenous, time infinity. The method in brief:
as §2

A short description of data set [15]: AUC (0 to infinity) in F344 rat at 3 mg/kg, po administered as single dose by LC-MS/MS method. Format: ADME, organism-based. Set-up: time infinity, dose 3 mg/kg, route oral. The note with it: plasma. The method in brief: as §2
Data set [16] is described as follows: Volume of distribution at steady state in cynomolgus monkey at 3 mg/kg, iv administered as single dose by LC-MS/MS method. The settings on record: in vivo, read-out: Vdss. Set-up: dose 3 mg/kg, route intravenous. Format: ADME, organism-based, Macaca fascicularis. In outline: as §1
Data set [17] in a line: Oral bioavailability in cynomolgus monkey at 3 mg/kg administered as single dose by LC-MS/MS method. The settings on record: in vivo. Format: ADME, organism-based, Macaca fascicularis. The method in brief: as §1
Data set [18] can be described thus: Cmax in F344 rat at 10 mg/kg, po administered as single dose by LC-MS/MS method. Further details: dose 10 mg/kg, route oral. The note with it: in vivo. Format: ADME, organism-based.
The nature of data set [19]: AUC (0 to infinity) in cynomolgus monkey at 1 mg/kg, iv administered as single dose by LC-MS/MS method. Format: ADME, organism-based, Macaca fascicularis. Set-up: time infinity, dose 1 mg/kg, route intravenous. The settings on record: plasma. The method in brief:
as §2

The nature of data set [20]: AUClast in cynomolgus monkey at 10 mg/kg, iv administered as single dose by LC-MS/MS method. Format: ADME, organism-based, Macaca fascicularis. Further details: time 0 - last, dose 10 mg/kg, route intravenous. The note with it: plasma. In outline: as §2
Data set [21] can be described thus: AUClast in cynomolgus monkey at 1 mg/kg, po administered as single dose by LC-MS/MS method. Format: ADME, organism-based, Macaca fascicularis. Further details: time 0 - last, dose 1 mg/kg, route oral. The settings on record: plasma. The method in brief: as §2

As to `C[C@H]1O[C@@H](O[C@H]2[C@H](O)[C@@H](O)[C@@H](O[14C@H]3[14C@H](O)[14CH2]N[14C@@H]3[14CH2]O)O[C@@H]2CO)[C@H](O)[C@@H](O)[C@@H]1O`, the Drug metabolism result in data set [1] was “metabolite_detected”; in data set [6], “metabolite_not_detected”; in the data set with Plasma, “metabolite_not_detected”; in [7] it was “metabolite_not_detected”. Also, in data set [2], the blood plasma ratio at 5 min came out at 0.521. Also, the Drug excretion in data set [3] turned out to be 70.3%; in [4] it was 0.59%; in data set [5], 77.59%; with Cynomolgus monkey it was 14.5%.
Broadly, the bioavailability is the share of a dose that reaches the circulation, judged against a reference dose that is usually intravenous. The Cmax is the highest concentration seen after dosing. For orientation: ED50 means the dose at which the effect has come halfway, by size or by number of responders. By AUC(0-t) is commonly meant the area under the concentration-time curve up to a stated or last time point. A word on the half-life: it is the time in which the quantity being followed falls by half. A word on the AUC(0-inf): it is the area under the concentration-time curve extrapolated to infinity. For the compound `C[C@H]1O[C@@H](O[C@H]2[C@H](O)[C@@H](O)[C@@H](O[C@H]3[C@H](O)CN[C@@H]3CO)O[C@@H]2CO)[C@H](O)[C@@H](O)[C@@H]1O`, the bioavailability is 0.983% in data set [8] and 1.05% in data set [17]. Further, the Cmax in data set [9] came to 5.23 ng/mL; in data set [18] it was 285 ng/mL. Also, it took a dose of 0.015 mg/kg to reach the 50% effect level in the data set on Rattus norvegicus (ED50). In addition, the inhibition result in the data set with Rattus norvegicus is “Dose-dependent effect”. The AUC(0-t) in data set [10] came out at 18100 ng·h/mL; in [11], 15 ng·h/mL; in data set [20] it was 74300 ng·h/mL; in data set [21], 52 ng·h/mL. In data set [12], this compound had a half-life of 23.6 h. The Vd in data set [13] is 0.219 L/kg; in data set [16], 0.262 L/kg. The AUC(0-inf) in data set [14] stood at 74500 ng·h/mL; in [15] it was 325 ng·h/mL; in data set [19], 5890 ng·h/mL.

The values are drawn from ChEMBL document CHEMBL3526127, “Absorption, elimination, and metabolism of CS-1036, a novel α-amylase inhibitor in rats and monkeys, and the relationship between gastrointestinal distribution and suppression of glucose absorption” (Drug Metab Dispos, 2013).
